The text below walks through data of ChEMBL document CHEMBL1154853, “New 1,3-oxazolo[4,5-c]quinoline derivatives: synthesis and evaluation of antibacterial and antituberculosis properties” (2010).

Values after ≈ are worked out from the molar mass of the structure shown.

The first experiment relates to Klebsiella pneumoniae. Nature of the experiment: Antimicrobial activity against Klebsiella pneumoniae at MIC after 3 to 4 days by disc diffusion method. The format is functional.
On to `Cc1cc(C)cc(Nc2nc3c(-c4ccc(F)cc4)nc4ccccc4c3o2)c1`, for which the “diameter of the inhibition zone (DIZ)” value was 12 mm.
Take `O=C(Nc1ccc(F)cc1)Nc1c(-c2ccc(F)cc2)nc2ccccc2c1O`: the “diameter of the inhibition zone (DIZ)” value is listed as 16 mm.
As to `O=C(Nc1ccc(F)cc1)Nc1c(-c2cccc(F)c2)nc2ccccc2c1O`, the “diameter of the inhibition zone (DIZ)” value came to 16 mm.
On the same count and under the same terms, then `O=C(Nc1cccc(Cl)c1)Nc1c(-c2ccc(F)cc2)nc2ccccc2c1O`, with 20 mm; and `N#Cc1cccc(NC(=O)Nc2c(-c3cccc(F)c3)nc3ccccc3c2O)c1`, with 18 mm.
On the same count and under the same terms, with `Fc1cccc(-c2nc3ccccc3c3oc(NCc4ccccc4)nc23)c1` the figure was 18 mm.

A further experiment concerns Pseudomonas aeruginosa. Description: Antimicrobial activity against Pseudomonas aeruginosa ATTC 27853 at MIC after 3 to 4 days by disc diffusion method. The format is functional.
As to `Cc1cc(C)cc(Nc2nc3c(-c4ccc(F)cc4)nc4ccccc4c3o2)c1`, the “diameter of the inhibition zone (DIZ)” value came out at 14 mm.
Consider `O=C(Nc1ccc(F)cc1)Nc1c(-c2ccc(F)cc2)nc2ccccc2c1O`, for which the “diameter of the inhibition zone (DIZ)” value was 17 mm.
In the case of `O=C(Nc1ccc(F)cc1)Nc1c(-c2cccc(F)c2)nc2ccccc2c1O`, the “diameter of the inhibition zone (DIZ)” value is on record as 19 mm.
With `O=C(Nc1cccc(Cl)c1)Nc1c(-c2ccc(F)cc2)nc2ccccc2c1O`, the “diameter of the inhibition zone (DIZ)” value turned out to be 20 mm.
With `N#Cc1cccc(NC(=O)Nc2c(-c3cccc(F)c3)nc3ccccc3c2O)c1`, the “diameter of the inhibition zone (DIZ)” value was determined as 19 mm.
Still for that read-out and setting: then `Fc1cccc(-c2nc3ccccc3c3oc(NCc4ccccc4)nc23)c1`, with 19 mm.

The subject of a further experiment is Staphylococcus aureus. Description: Antimicrobial activity against Staphylococcus aureus […] after 16 to 18 hrs by serial dilution method. The experiment is classed as functional. The method in brief: (§1)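 Tube broth dilution: serial drug dilutions in Mueller Hinton broth, pH adjusted to 5.0 with phosphate buffer. A standardized bacterial suspension was inoculated and incubated 16-18 h at 37 °C. MIC was read as the lowest drug concentration with no visible growth. Ciprofloxacin served as the reference.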
For the molecule `Cc1cc(C)cc(Nc2nc3c(-c4ccc(F)cc4)nc4ccccc4c3o2)c1`, inhibition of growth (MIC) required 12.5 µg/mL (≈ 32.6 µM).
Same read-out and setting: with `O=C(Nc1ccc(F)cc1)Nc1c(-c2ccc(F)cc2)nc2ccccc2c1O` the figure was 6.25 µg/mL (≈ 16 µM); with `O=C(Nc1ccc(F)cc1)Nc1c(-c2cccc(F)c2)nc2ccccc2c1O`, 6.25 µg/mL (≈ 16 µM); with `O=C(Nc1cccc(Cl)c1)Nc1c(-c2ccc(F)cc2)nc2ccccc2c1O`, 6.25 µg/mL (≈ 15.3 µM).
For `N#Cc1cccc(NC(=O)Nc2c(-c3cccc(F)c3)nc3ccccc3c2O)c1`, the MIC was 6.25 µg/mL (≈ 15.7 µM).
On the same count and under the same terms, with `Fc1cccc(-c2nc3ccccc3c3oc(NCc4ccccc4)nc23)c1` the figure was 6.25 µg/mL (≈ 16.9 µM).

A further experiment has as its system Staphylococcus aureus. Nature of the experiment: Antimicrobial activity against Staphylococcus aureus […] at MIC after 3 to 4 days by disc diffusion method. The experiment is classed as functional.
For `Cc1cc(C)cc(Nc2nc3c(-c4ccc(F)cc4)nc4ccccc4c3o2)c1`, the “diameter of the inhibition zone (DIZ)” value is 11 mm.
The same measure, in the same setting: then `O=C(Nc1ccc(F)cc1)Nc1c(-c2ccc(F)cc2)nc2ccccc2c1O`, with 18 mm; and `O=C(Nc1ccc(F)cc1)Nc1c(-c2cccc(F)c2)nc2ccccc2c1O`, with 20 mm.
For the molecule `O=C(Nc1cccc(Cl)c1)Nc1c(-c2ccc(F)cc2)nc2ccccc2c1O`, the “diameter of the inhibition zone (DIZ)” value came out at 18 mm.
Same read-out and setting: then `N#Cc1cccc(NC(=O)Nc2c(-c3cccc(F)c3)nc3ccccc3c2O)c1`, with 19 mm; and `Fc1cccc(-c2nc3ccccc3c3oc(NCc4ccccc4)nc23)c1`, with 22 mm.

The next experiment relates to Escherichia coli. Nature of the experiment: Antimicrobial activity against Escherichia coli […] after 16 to 18 hrs by serial dilution method. The format is functional. Summed up:
as §1
Molecule `Cc1cc(C)cc(Nc2nc3c(-c4ccc(F)cc4)nc4ccccc4c3o2)c1` yielded an MIC of 6.25 µg/mL (≈ 16.3 µM).
Same read-out and setting: then `O=C(Nc1ccc(F)cc1)Nc1c(-c2ccc(F)cc2)nc2ccccc2c1O`, with 6.25 µg/mL (≈ 16 µM); and `O=C(Nc1ccc(F)cc1)Nc1c(-c2cccc(F)c2)nc2ccccc2c1O`, with 6.25 µg/mL (≈ 16 µM).
Consider `O=C(Nc1cccc(Cl)c1)Nc1c(-c2ccc(F)cc2)nc2ccccc2c1O`, for which the MIC came to 6.25 µg/mL (≈ 15.3 µM).
Still for that read-out and setting: then `N#Cc1cccc(NC(=O)Nc2c(-c3cccc(F)c3)nc3ccccc3c2O)c1`, with 6.25 µg/mL (≈ 15.7 µM).
The same measure, in the same setting: then `Fc1cccc(-c2nc3ccccc3c3oc(NCc4ccccc4)nc23)c1`, with 6.25 µg/mL (≈ 16.9 µM).

Another experiment relates to Escherichia coli. Nature of the experiment: Antimicrobial activity against Escherichia coli […] at MIC after 3 to 4 days by disc diffusion method. The format is functional.
Turning to `Cc1cc(C)cc(Nc2nc3c(-c4ccc(F)cc4)nc4ccccc4c3o2)c1`, the “diameter of the inhibition zone (DIZ)” value is listed as 24 mm.
Take `O=C(Nc1ccc(F)cc1)Nc1c(-c2ccc(F)cc2)nc2ccccc2c1O`: the “diameter of the inhibition zone (DIZ)” value is 24 mm.
On the same count and under the same terms, then `O=C(Nc1ccc(F)cc1)Nc1c(-c2cccc(F)c2)nc2ccccc2c1O`, with 21 mm; and `O=C(Nc1cccc(Cl)c1)Nc1c(-c2ccc(F)cc2)nc2ccccc2c1O`, with 22 mm.
On the same count and under the same terms, with `N#Cc1cccc(NC(=O)Nc2c(-c3cccc(F)c3)nc3ccccc3c2O)c1` the figure was 23 mm; with `Fc1cccc(-c2nc3ccccc3c3oc(NCc4ccccc4)nc23)c1`, 23 mm.

The subject of another experiment is Mycobacterium tuberculosis. Description: Antitubercular activity against Mycobacterium tuberculosis H37Rv at MIC after 24 hrs by broth microdilution method. The format is functional. The method in brief: (§2)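 M. tuberculosis H37Rv grown in Middlebrook 7H9 with 10% OADC, diluted to McFarland 1, 50 µl added to 150 µl fresh medium. Compounds from 2 mg/mL DMF stocks tested at 1, 10 and 100 µg/mL; DMF-only controls. 7 days at 37 °C, then 0.01% resazurin added with 24 h further incubation. MIC = lowest concentration preventing blue-to-pink change.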
In the case of `Cc1cc(C)cc(Nc2nc3c(-c4ccc(F)cc4)nc4ccccc4c3o2)c1`, the “inhibition (INH)” value is 95%.
For the molecule `O=C(Nc1ccc(F)cc1)Nc1c(-c2ccc(F)cc2)nc2ccccc2c1O`, the “inhibition (INH)” value was 95%.
On to `O=C(Nc1ccc(F)cc1)Nc1c(-c2cccc(F)c2)nc2ccccc2c1O`, for which the “inhibition (INH)” value worked out at 95%.
On the same count and under the same terms, then `O=C(Nc1cccc(Cl)c1)Nc1c(-c2ccc(F)cc2)nc2ccccc2c1O`, with 95%; and `N#Cc1cccc(NC(=O)Nc2c(-c3cccc(F)c3)nc3ccccc3c2O)c1`, with 0%.
`Fc1cccc(-c2nc3ccccc3c3oc(NCc4ccccc4)nc23)c1`: the “inhibition (INH)” value was 99%.

A further experiment deals with Pseudomonas aeruginosa. Description: Antimicrobial activity against Pseudomonas aeruginosa ATTC 27853 after 16 to 18 hrs by serial dilution method. The format is functional. The method in brief: as §1
`Cc1cc(C)cc(Nc2nc3c(-c4ccc(F)cc4)nc4ccccc4c3o2)c1` displayed an MIC of 12.5 µg/mL (≈ 32.6 µM).
Take `O=C(Nc1ccc(F)cc1)Nc1c(-c2ccc(F)cc2)nc2ccccc2c1O`: the MIC stood at 6.25 µg/mL (≈ 16 µM).
Still for that read-out and setting: then `O=C(Nc1ccc(F)cc1)Nc1c(-c2cccc(F)c2)nc2ccccc2c1O`, with 6.25 µg/mL (≈ 16 µM).
Molecule `O=C(Nc1cccc(Cl)c1)Nc1c(-c2ccc(F)cc2)nc2ccccc2c1O` showed an MIC of 6.25 µg/mL (≈ 15.3 µM).
Molecule `N#Cc1cccc(NC(=O)Nc2c(-c3cccc(F)c3)nc3ccccc3c2O)c1` gave an MIC of 6.25 µg/mL (≈ 15.7 µM).
As to `Fc1cccc(-c2nc3ccccc3c3oc(NCc4ccccc4)nc23)c1`, the MIC turned out to be 6.25 µg/mL (≈ 16.9 µM).

The next experiment relates to Mycobacterium tuberculosis. Nature of the experiment: Antitubercular activity against Mycobacterium tuberculosis H37Rv after 24 hrs by broth microdilution method. The format is functional. The method in brief: as §2
For `Cc1cc(C)cc(Nc2nc3c(-c4ccc(F)cc4)nc4ccccc4c3o2)c1`, 10 µg/mL (≈ 26.1 µM) was the least that counted as inhibitory (MIC).
Same read-out and setting: with `O=C(Nc1ccc(F)cc1)Nc1c(-c2ccc(F)cc2)nc2ccccc2c1O` the figure was 10 µg/mL (≈ 25.6 µM); with `O=C(Nc1ccc(F)cc1)Nc1c(-c2cccc(F)c2)nc2ccccc2c1O`, 10 µg/mL (≈ 25.6 µM); with `O=C(Nc1cccc(Cl)c1)Nc1c(-c2ccc(F)cc2)nc2ccccc2c1O`, 10 µg/mL (≈ 24.5 µM).
`N#Cc1cccc(NC(=O)Nc2c(-c3cccc(F)c3)nc3ccccc3c2O)c1` had an MIC of over 100 µg/mL.
Same read-out and setting: with `Fc1cccc(-c2nc3ccccc3c3oc(NCc4ccccc4)nc23)c1` the figure was 1 µg/mL (≈ 2.71 µM).

Another experiment has as its system Klebsiella pneumoniae. Nature of the experiment: Antimicrobial activity against Klebsiella pneumoniae after 16 to 18 hrs by serial dilution method. The format is functional. Summed up:
as §1
For the molecule `Cc1cc(C)cc(Nc2nc3c(-c4ccc(F)cc4)nc4ccccc4c3o2)c1`, 12.5 µg/mL (≈ 32.6 µM) was the least that counted as inhibitory (MIC).
Still for that read-out and setting: with `O=C(Nc1ccc(F)cc1)Nc1c(-c2ccc(F)cc2)nc2ccccc2c1O` the figure was 6.25 µg/mL (≈ 16 µM); with `O=C(Nc1ccc(F)cc1)Nc1c(-c2cccc(F)c2)nc2ccccc2c1O`, 6.25 µg/mL (≈ 16 µM); with `O=C(Nc1cccc(Cl)c1)Nc1c(-c2ccc(F)cc2)nc2ccccc2c1O`, 6.25 µg/mL (≈ 15.3 µM).
On the same count and under the same terms, with `N#Cc1cccc(NC(=O)Nc2c(-c3cccc(F)c3)nc3ccccc3c2O)c1` the figure was 6.25 µg/mL (≈ 15.7 µM); with `Fc1cccc(-c2nc3ccccc3c3oc(NCc4ccccc4)nc23)c1`, 6.25 µg/mL (≈ 16.9 µM).
